ChEMBL document CHEMBL4392833, “Thiazolyl-pyrazole derivatives as potential antimycobacterial agents” (Bioorg Med Chem Lett, 2019)
≈ marks a conversion by molar mass, not a printed value.

How the values were obtained:
[1] = test system: Mycobacterium tuberculosis; assay: Antitubercular activity against dormant stage of Mycobacterium tuberculosis H37Ra ATCC 25177 assessed as growth inhibition at 3 ug/ml after 12 days by XRMA relative to control; type: functional; settings: H37Ra ATCC 25177, 288 h
HeLa = assay: (§1) Growth inhibition of human HeLa cells by MTT assay; type: cell-based; settings: hela
Summary of the method: (§2)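 Human cancer cell lines were exposed in vitro to a range of compound concentrations. Viability was read by MTT colorimetric assay, and GI50 and GI90 were derived from the concentration series.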

[2] = as §1; type: cell-based; settings: HeLa cells; summary of the method: as §2
[3] = test system: Mycobacterium tuberculosis; assay: Antitubercular activity against dormant stage of Mycobacterium tuberculosis H37Ra ATCC 25177 assessed as growth inhibition at 30 ug/ml after 12 days by XRMA relative to control; type: functional; settings: H37Ra ATCC 25177, 288 h
[4] = test system: Mycobacterium tuberculosis; assay: Antitubercular activity against dormant stage of Mycobacterium tuberculosis H37Ra ATCC 25177 by two fold dilution technique; type: functional
Summary of the method: (§3)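 MIC against dormant-stage bacilli, read out by XTT reduction menadione assay (XRMA), with rifampicin MIC determined the same way as reference.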

[5] = test system: Mycobacterium tuberculosis; assay: Antitubercular activity against dormant stage of Mycobacterium tuberculosis H37Ra ATCC 25177 after 12 days by XRMA; type: functional, organism-based; settings: H37Ra ATCC 25177, 288 h; summary of the method: as §3
THP-1 [6] = assay: Cytotoxicity against human THP1 cells at 10 ug/ml; type: cell-based
[7] = test system: Mycobacterium tuberculosis; assay: Antitubercular activity against dormant stage of Mycobacterium tuberculosis H37Ra ATCC 25177 assessed as growth inhibition at 10 ug/ml after 12 days by XRMA relative to control; type: functional; settings: H37Ra ATCC 25177, 288 h
[8] = test system: Mycobacterium tuberculosis; assay: Antitubercular activity against dormant stage of Mycobacterium tuberculosis H37Ra ATCC 25177 infected in human THP1 cells by nitrate reductase assay; type: functional, organism-based; settings: for MIC90: H37Ra ATCC 25177; for IC50: H37Ra ATCC 25177, THP-1
THP-1 [9] = assay: Cytotoxicity against human THP1 cells at 3 ug/ml; type: cell-based
PANC-1 = assay: (§4) Growth inhibition of human PANC1 cells by MTT assay; type: cell-based; settings: panc-1; summary of the method: as §2
[10] = as §4; type: cell-based, PANC-1; settings: PANC-1 cells; summary of the method: as §2
THP-1 [11] = assay: Cytotoxicity against human THP1 cells at 30 ug/ml; type: cell-based
A549 = assay: (§5) Growth inhibition of human A549 cells by MTT assay; type: cell-based; settings: a549; summary of the method: as §2
[12] = as §5; type: cell-based; settings: A549 cells; summary of the method: as §2
[13] = Growth inhibition of human THP1 cells; type: cell-based; settings: THP-1 cells

Row | Compound | inhibition at 3 µg/mL [1] [%] | GI90 (HeLa) [µg/mL] | GI50 [2] [µg/mL] | inhibition at 30 µg/mL [3] [%] | MIC90 [4] | IC50 [5] | Activity (THP-1 [6]) [%] | inhibition at 10 µg/mL [7] [%] | MIC90 [8] | IC50 [8] | Activity (THP-1 [9]) [%] | GI90 (PANC-1) [µg/mL] | GI50 [10] [µg/mL] | Activity (THP-1 [11]) [%] | GI90 (A549) [µg/mL] | GI50 [12] [µg/mL] | GI50 [13] [µg/mL]
1 | Cc1nc(C)c(-c2nn(-c3ccc(F)cc3)cc2/C=C/C(=O)c2c(O)cc(C)c(Cl)c2C)s1 | 3.39 | 128.28 (≈ 266 µM) | 59.3 (≈ 123 µM) | 10.1 | > 30 µg/mL | > 30000 nM | 18.42 | 9.47 | > 30 µg/mL | > 30 µg/mL | 13.12 | 97.41 (≈ 202 µM) | 35.2 (≈ 73.1 µM) | 41.43 | 84.31 (≈ 175 µM) | 33.5 (≈ 69.4 µM) | –
2 | Cc1nc(C)c(-c2nn(-c3ccc(F)cc3)cc2/C=C/C(=O)c2cc(Cl)ccc2O)s1 | 2.66 | > 250 | > 250 | 3.39 | > 30 µg/mL | > 30 µg/mL | 34.74 | 5.49 | > 30 µg/mL | > 30 µg/mL | 16.49 | > 250 | > 250 | 36.55 | > 250 | > 250 | –
3 | Cc1nc(C)c(-c2nn(-c3ccc(F)cc3)cc2/C=C/C(=O)c2cc(Br)ccc2O)s1 | 23.5 | 44.94 (≈ 90.2 µM) | 4.88 (≈ 9.79 µM) | 27.5 | > 30 µg/mL | > 30 µg/mL | 21.42 | 9 | > 30 µg/mL | > 30 µg/mL | 20.41 | > 250 | > 250 | 24.98 | > 250 | > 250 | –
4 | Cc1ccc(O)c(C(=O)/C=C/c2cn(-c3ccc(F)cc3)nc2-c2sc(C)nc2C)c1 | 34.7 | 77.32 (≈ 178 µM) | 29.9 (≈ 68.9 µM) | 96 | 32.7 µM | 5560 nM | 15.3 | 61.7 | 17.1 µM | 2860 nM | 14.14 | 114.87 (≈ 265 µM) | 52.4 (≈ 121 µM) | 24.3 | 136.87 (≈ 316 µM) | 47.8 (≈ 110 µM) | –
5 | Cc1ccc(O)c(C2=NNC(c3cn(-c4ccc(F)cc4)nc3-c3sc(C)nc3C)C2)c1 (centres undefined) | 24.8 | > 250 | > 250 | 36.7 | 46.4 µM | 4310 nM | 10.7 | 39.7 | 33.4 µM | 11900 nM | 5.94 | > 250 | > 250 | 24.05 | > 250 | > 250 | –
6 | Cc1nc(C)c(-c2nn(-c3ccc(F)cc3)cc2C2CC(c3cc(Br)ccc3O)=NN2)s1 (centres undefined) | 42.5 | 43.11 (≈ 84.1 µM) | 21.6 (≈ 42.2 µM) | 88.2 | 5.79 µM | 310 nM | 14.69 | 75.5 | 2.95 µM | 410 nM | 13.91 | 115.65 (≈ 226 µM) | 76.4 (≈ 149 µM) | 19.51 | 154.68 (≈ 302 µM) | 81.4 (≈ 159 µM) | > 30
7 | Cc1nc(C)c(-c2nn(-c3ccc(F)cc3)cc2C2CC(c3c(O)cc(C)c(Cl)c3C)=NN2)s1 (centres undefined) | 91 | 46.87 (≈ 94.5 µM) | 25.2 (≈ 50.8 µM) | 93.7 | 5.04 µM | 80 nM | 15.45 | 95.4 | 1.23 µM | 440 nM | 9.52 | 77.64 (≈ 157 µM) | 41.6 (≈ 83.9 µM) | 18.32 | 88.98 (≈ 179 µM) | 43.4 (≈ 87.4 µM) | > 30
8 | Cc1ccc2oc(-c3cn(-c4ccc(F)cc4)nc3-c3sc(C)nc3C)cc(=O)c2c1 | 47.8 | > 250 | > 250 | 92.2 | 5.89 µM | 1070 nM | 2.34 | 88.6 | 1.23 µM | 160 nM | 0.8 | > 250 | > 250 | 4.94 | > 250 | > 250 | > 30
9 | Cc1nc(C)c(-c2nn(-c3ccc(F)cc3)cc2-c2cc(=O)c3cc(Cl)c(C)cc3o2)s1 | 53.5 | 53.48 (≈ 115 µM) | 16.7 (≈ 35.8 µM) | 93.7 | 3.69 µM | 1670 nM | 16.62 | 23.2 | 2.94 µM | 670 nM | 12.82 | > 250 | > 250 | 24.65 | > 250 | > 250 | > 30
10 | Cc1nc(C)c(-c2nn(-c3ccc(F)cc3)cc2/C=C/C(=O)c2cc(Cl)cc(Cl)c2O)s1 | 20.4 | > 250 | > 250 | 30.5 | > 30 µg/mL | > 30 µg/mL | 17.69 | 26.8 | > 30 µg/mL | > 30 µg/mL | 15.71 | > 250 | > 250 | 49.76 | > 250 | > 250 | –
11 | Cc1nc(C)c(-c2nn(-c3ccc(F)cc3)cc2C2CC(c3cc(Cl)ccc3O)=NN2)s1 (centres undefined) | 41.6 | > 250 | > 250 | 97.2 | 2.48 µM | 60 nM | 11.51 | 79.7 | 1.5 µM | 360 nM | 7.09 | > 250 | > 250 | 17.04 | > 250 | > 250 | > 30
12 | Cc1nc(C)c(-c2nn(-c3ccc(F)cc3)cc2/C=C/C(=O)c2cc(Cl)c(C)cc2O)s1 | 3.95 | 87.29 (≈ 187 µM) | 34.9 (≈ 74.5 µM) | 92.7 | 49.7 µM | 2440 nM | 13.26 | 16.3 | 7.56 µM | 1920 nM | 10.73 | > 250 | > 250 | 17.45 | > 250 | > 250 | –
13 | Cc1nc(C)c(-c2nn(-c3ccc(F)cc3)cc2C2CC(c3cc(Cl)c(C)cc3O)=NN2)s1 (centres undefined) | 38.8 | > 250 | > 250 | 95.6 | 9.65 µM | 520 nM | 10.66 | 43.5 | 8.59 µM | 1620 nM | 9.1 | > 250 | 127 (≈ 264 µM) | 17.93 | > 250 | 146 (≈ 302 µM) | > 30
14 | CC(=O)O[C@H]1C(=O)[C@@]2(C)[C@H]([C@H](OC(=O)c3ccccc3)[C@]3(O)C[C@H](OC(=O)[C@H](O)[C@@H](NC(=O)c4ccccc4)c4ccccc4)C(C)=C1C3(C)C)[C@]1(OC(C)=O)CO[C@@H]1C[C@@H]2O [PACLITAXEL] | – | 0.075 (≈ 0.0878 µM) | – | – | – | – | – | – | – | – | – | 5.715 (≈ 6.69 µM) | – | – | 0.0706 (≈ 0.0827 µM) | – | –
15 | CO[C@H]1/C=C/O[C@@]2(C)Oc3c(C)c(O)c4c(O)c(c(/C=N/N5CCN(C)CC5)c(O)c4c3C2=O)NC(=O)/C(C)=C\C=C\[C@H](C)[C@H](O)[C@@H](C)[C@@H](O)[C@@H](C)[C@H](OC(C)=O)[C@@H]1C [RIFAMPIN] | – | > 100 | > 100 | – | 0.91 µM | – | – | – | – | – | – | > 100 | > 100 | – | > 100 | > 100 | –
